Experimental findings from ChEMBL document CHEMBL1221183, “Chemical modulation of receptor signaling inhibits regenerative angiogenesis in adult zebrafish” (Nat Chem Biol, 2006) are described below.

Active and inactive are the calls of the source. The rule behind the calls is not given here.

Experiment [1] addresses Vascular endothelial growth factor receptor 2 (Danio rerio) (UniProt Q5GIT4). Description: Inhibition of VEGFR2-mediated regenerative angiogenesis in adult zebrafish tail fin vessel at 500 to 1000 nM after 3 days by microscopy. It is filed as tissue-based.
The target is the same in experiment [2]. The experiment is described as follows: Inhibition of VEGFR2-mediated regenerative angiogenesis in adult zebrafish tail fin vessel at 100 to 500 nM after 3 days by microscopy. The gist of the method:
(§1)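 Adult fins cut at mid-fin level; fish kept in fish water with inhibitor (DMSO stock, final DMSO <0.1%) at 31-33 °C, up to six fish per liter, for 3 dpa. Tg(fli1:EGFP)y1 endothelial signal imaged by fluorescence microscopy, with perfusion shown by intracardiac angiography in the same fish.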

For experiment [3] the target is unchanged. The experiment is described as follows: Mild inhibition of VEGFR2-mediated regenerative angiogenesis in adult zebrafish tail fin vessel at 100 to 500 nM after 3 days by microscopy. The method, boiled down: as §1
For experiment [4] the target is unchanged. Description: Inhibition of VEGFR2-mediated regenerative angiogenesis in adult zebrafish tail fin vessel at 500 to 1000 nM after 3 days by microscopy.
Experiment [5] has the same target. Description: Inhibition of VEGFR2-mediated regenerative angiogenesis in adult zebrafish tail fin distal vessel at 500 nM treated for 3 days post 5 days of amputation period measured on day 5 by angiography. The method, boiled down: (§2)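 Amputated adult Tg(fli1:EGFP)y1 fins recovered at 31-33 °C in fish water or 500 nM inhibitor (final DMSO <0.1%); in washout runs the drug was removed at 3 dpa. The same fish were imaged over several days.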

Experiment [6] shares this target. Description: Partial inhibition of VEGFR2-mediated regenerative angiogenesis in adult zebrafish tail fin vessel at 100 nM after 3 days by microscopy. The method, boiled down:
as §1

The target is the same in experiment [7]. Description: Inhibition of VEGFR2-mediated regenerative angiogenesis in wild type adult zebrafish tail fin vessel assessed as vascularization of newly generated tissues at 100 nM measured on day 3 post treatment by angiography. It is filed as tissue-based. On the set-up: scale not given: the % may be the effect or the level left. The method, boiled down:
(§3)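 Fins of wild-type or mutant adults cut at mid-fin level, then kept 3 dpa in fish water or 100 nM PTK787 at 31-33 °C. Perfusion shown by intracardiac injection of fluorescent lectin or 70-kDa dextran (5 mg ml-1 in Danieau's, pH 7.6). Tissue regrowth and vessel regeneration measured for each fish and given as percentage of vascularization; ANOVA with Tukey tests.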

Experiment [8] shares this target. The experiment is described as follows: Inhibition of VEGFR2-mediated VEGFA mRNA expression in adult zebrafish tail fin at 500 nM after 1.5 days by in-situ hybridization assay.
The target is the same in experiment [9]. Description: Effect on VEGFR2-mediated VEGFA mRNA expression in adult zebrafish tail fin at 500 nM treated for 3 days measured on day 5 following drug washout by real-time PCR analysis.
For experiment [10] the target is unchanged. The experiment is described as follows: Inhibition of VEGFR2-mediated regenerative angiogenesis in PLCgamma1y10 gene-deficient adult zebrafish tail fin vessel assessed as vascularization of newly generated tissues at 100 nM measured on day 3 post treatment by angiography. Format: tissue-based. Also noted: scale not given: the % may be the effect or the level left. The method, boiled down: as §3

Experiment [11] shares this target. Description: Effect on VEGFR2-mediated axonal outgrowth in adult zebrafish tail fin at 500 nM after 5 days by zn-12 staining-based immunohistochemistry. The method, boiled down: (§4)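 Fins fixed overnight at 4 °C in Dent's fixative, dehydrated in a methanol series, re-fixed in 4% paraformaldehyde for 2-24 h, then permeabilized in acetone at -20 °C for 20 min and blocked 1 h at 37 °C. Primary antibody zn-12, zns-5 or B-4 (smooth muscle actin) at 1:50-1:200 overnight at 4 °C; Cy2/Cy3 secondary at 1:200.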

The target is the same in experiment [12]. Description: Inhibition of VEGFR2-mediated regenerative angiogenesis in adult zebrafish tail fin assessed as decrease in tissue regeneration at 500 nM after 5 days by angiography. It is filed as tissue-based. The method, boiled down: as §2
Experiment [13] is filed under the species Danio rerio. The experiment is described as follows: Decrease in VEGFR2 gene expression in adult zebrafish tail fin at 500 nM treated for 3 days measured on day 4 following drug washout by real-time PCR analysis.
Experiment [14] addresses Vascular endothelial growth factor receptor 2 (Danio rerio) (UniProt Q5GIT4). The experiment is described as follows: Inhibition of VEGFR2-mediated regenerative angiogenesis in adult zebrafish tail fin distal vessel at 500 nM treated for 3 days post 5 days of amputation period measured on day 8 by angiography. The method, boiled down:
as §2

Experiment [15] is filed under the species Danio rerio. The experiment is described as follows: Decrease in VEGFR2 gene expression in adult zebrafish tail fin at 500 nM up to 2 days by in-situ hybridization assay.
The target in experiment [16] is Vascular endothelial growth factor receptor 2 (Danio rerio) (UniProt Q5GIT4). Description: Inhibition of VEGFR2-mediated regenerative angiogenesis in adult zebrafish tail fin assessed as reduction of plexus formation at 500 nM treated for 3 days measured after 4 days of drug washout by angiography. The method, boiled down:
as §2

Experiment [17] is filed under the species Danio rerio. The experiment is described as follows: Effect on semaphorin3aa mRNA expression in adult zebrafish tail fin at 500 nM treated for 3 days measured on day 5 following drug washout by real-time PCR analysis.
In experiment [18] the target is Vascular endothelial growth factor receptor 2 (Danio rerio) (UniProt Q5GIT4). The experiment is described as follows: Inhibition of VEGFR2-mediated regenerative angiogenesis in adult zebrafish tail fin assessed as amount of tissue regeneration at 500 nM measured on day 7 post treatment by angiography. Format: tissue-based. The method, boiled down: as §2
For experiment [19], the species on record is Danio rerio. Description: Decrease in FGFR1 mRNA expression in adult zebrafish tail fin at 500 nM measured on day 2 post treatment by in-situ hybridization assay.
The target of experiment [20] is Vascular endothelial growth factor receptor 2 (Danio rerio) (UniProt Q5GIT4). Description: Complete inhibition of VEGFR2-mediated regenerative angiogenesis in adult zebrafish tail fin vessel at 500 nM after 3 days by microscopy. The gist of the method:
as §1

Experiment [21] shares this target. The experiment is described as follows: Inhibition of VEGFR2-mediated regenerative angiogenesis in adult zebrafish tail fin vessel harboring hypomorphic mutation in grlm145 gene assessed as vascularization of newly generated tissues at 100 nM measured on day 3 post treatment by angiography. Format: tissue-based. Also noted: scale not given: the % may be the effect or the level left. The gist of the method: as §3

For experiment [22] the target is unchanged. The experiment is described as follows: Inhibition of VEGFR2-mediated regenerative angiogenesis in adult zebrafish tail fin assessed disruption of actin filament at 500 nM after 14 days by immunohistochemistry.
For experiment [23] the target is unchanged. Description: Inhibition of VEGFR2-mediated regenerative angiogenesis in adult zebrafish tail fin proximal vessel at 500 nM treated for 3 days post 5 days of amputation period measured on day 8 by angiography. The method, boiled down: as §2
The target is the same in experiment [24]. The experiment is described as follows: Inhibition of VEGFR2-mediated msxb mRNA expression in adult zebrafish tail fin at 500 nM measured on day 2 post treatment by in-situ hybridization assay.
Experiment [25] has the same target. The experiment is described as follows: Inhibition of VEGFR2-mediated regenerative angiogenesis in adult zebrafish tail fin assessed as amount of tissue regeneration at 500 nM measured on day 14 post treatment by angiography. It is filed as tissue-based. The method, boiled down: as §2
Experiment [26] shares this target. The experiment is described as follows: Inhibition of VEGFR2-mediated regenerative angiogenesis in clom39-positive heterozygous adult zebrafish tail fin vessel assessed as vascularization of newly generated tissues at 100 nM measured on day 3 post treatment by angiography. It is filed as tissue-based. Also noted: scale not given: the % may be the effect or the level left. The gist of the method: as §3

For experiment [27], the species on record is Danio rerio. Description: Decrease in VEGFR2 gene expression in adult zebrafish tail fin at 500 nM after 3 days by real-time PCR analysis.
Experiment [28] has as its target Vascular endothelial growth factor receptor 2 (Danio rerio) (UniProt Q5GIT4). The experiment is described as follows: Inhibition of VEGFR2-mediated regenerative angiogenesis in adult zebrafish tail fin assessed disruption of actin filament at 500 nM measured after 1 week or recovery post amputation by immunohistochemistry.
Experiment [29] is filed under the species Danio rerio. The experiment is described as follows: Effect on ephrinB2a mRNA expression in adult zebrafish tail fin at 500 nM treated for 3 days measured on day 5 following drug washout by real-time PCR analysis.
Experiment [30] has as its target Vascular endothelial growth factor receptor 2 (Danio rerio) (UniProt Q5GIT4). Description: Effect on VEGFR2-mediated bone tissue regeneration in adult zebrafish tail fin at 500 nM after 5 days by zns-5 staining-based immunohistochemistry. The method, boiled down:
as §4

Experiment [31] shares this target. The experiment is described as follows: Inhibition of VEGFR2-mediated shh mRNA expression in adult zebrafish tail fin at 500 nM measured on day 2 post treatment by in-situ hybridization assay.
For experiment [32] the target is unchanged. The experiment is described as follows: Inhibition of VEGFR2-mediated regenerative angiogenesis in adult zebrafish tail fin proximal vessel at 500 nM treated for 3 days post 5 days of amputation period measured on day 5 by angiography. The gist of the method:
as §2

Experiment [33] shares this target. Description: Inhibition of VEGFR2-mediated regenerative angiogenesis in adult zebrafish tail fin at 500 nM treated for 3 days measured after 4 days of drug washout by angiography. The gist of the method: as §2
Experiment [34] is filed under the species Danio rerio. Description: Decrease in VEGFR2 gene expression in adult zebrafish tail fin at 500 nM treated for 3 days measured on day 5 following drug washout by real-time PCR analysis.

Chain of Vascular endothelial growth factor receptor 2 (Danio rerio) (Q5GIT4 whole entry): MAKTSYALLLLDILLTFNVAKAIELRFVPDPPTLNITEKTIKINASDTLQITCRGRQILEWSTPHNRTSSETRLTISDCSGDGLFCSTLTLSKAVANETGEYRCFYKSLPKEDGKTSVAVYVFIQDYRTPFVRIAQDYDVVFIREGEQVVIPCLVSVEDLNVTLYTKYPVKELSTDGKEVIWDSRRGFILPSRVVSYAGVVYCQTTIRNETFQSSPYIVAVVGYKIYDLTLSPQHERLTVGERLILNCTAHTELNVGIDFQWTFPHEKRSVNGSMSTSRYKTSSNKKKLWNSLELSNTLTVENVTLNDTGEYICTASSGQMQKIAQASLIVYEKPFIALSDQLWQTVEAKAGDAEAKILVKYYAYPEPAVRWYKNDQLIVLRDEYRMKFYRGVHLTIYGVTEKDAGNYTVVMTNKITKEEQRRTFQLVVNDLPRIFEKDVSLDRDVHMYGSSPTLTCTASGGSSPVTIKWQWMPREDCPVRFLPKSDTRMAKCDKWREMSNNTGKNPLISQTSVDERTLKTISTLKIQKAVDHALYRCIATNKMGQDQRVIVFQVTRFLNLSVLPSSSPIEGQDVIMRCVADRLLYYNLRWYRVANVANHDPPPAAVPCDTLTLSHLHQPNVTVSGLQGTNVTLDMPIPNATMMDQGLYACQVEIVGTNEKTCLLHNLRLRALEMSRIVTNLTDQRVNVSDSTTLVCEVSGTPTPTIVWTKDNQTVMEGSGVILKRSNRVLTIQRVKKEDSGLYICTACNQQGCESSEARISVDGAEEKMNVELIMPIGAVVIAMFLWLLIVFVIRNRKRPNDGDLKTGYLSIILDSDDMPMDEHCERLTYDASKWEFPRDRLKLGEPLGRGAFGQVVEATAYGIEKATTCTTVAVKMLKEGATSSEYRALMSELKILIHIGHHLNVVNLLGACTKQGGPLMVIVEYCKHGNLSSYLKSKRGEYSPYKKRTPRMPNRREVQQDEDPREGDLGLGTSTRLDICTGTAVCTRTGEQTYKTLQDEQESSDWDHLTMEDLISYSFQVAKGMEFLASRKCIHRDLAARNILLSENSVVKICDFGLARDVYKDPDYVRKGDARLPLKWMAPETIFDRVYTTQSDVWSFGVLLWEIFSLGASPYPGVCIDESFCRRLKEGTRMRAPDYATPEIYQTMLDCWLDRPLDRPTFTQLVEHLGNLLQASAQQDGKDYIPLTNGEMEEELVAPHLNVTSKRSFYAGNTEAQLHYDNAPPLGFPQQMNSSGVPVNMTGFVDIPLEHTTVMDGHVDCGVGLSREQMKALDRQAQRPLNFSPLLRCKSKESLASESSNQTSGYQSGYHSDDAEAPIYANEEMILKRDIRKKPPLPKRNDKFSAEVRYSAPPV

As for `Cc1cc(C)c(/C=C2\C(=O)Nc3ccccc32)[nH]1`, the inhibition result in [1] is “inactive”.

Take `O=C(Nc1cccc(C(F)(F)F)c1)c1ccccc1NCc1ccncc1`: the inhibition entry in experiment [2] was “Active”.

In the case of `CCN(CC)CCNC(=O)c1c(C)[nH]c(/C=C2\C(=O)Nc3ccc(Cl)cc32)c1C`, the inhibition entry in experiment [3] and in experiment [4] was “Active” each time.

Take `Clc1ccc(Nc2nnc(Cc3ccncc3)c3ccccc23)cc1`: the inhibition entry (in experiment [5]; in experiment [6]; in [12]; in experiment [14]; in the experiment filed under Danio rerio [15]; in experiment [16]) was “Active” throughout. Also, the inhibition result (in [20]; in the experiment listed under Danio rerio [27]; in [28]; in experiment [4]) was “Active” in each case. The Activity in experiment [7] is 50%; in experiment [10], 30%; in experiment [21], 30%; in experiment [26], 50%. Further, the inhibition result (in experiment [8]; in the experiment listed under Danio rerio [13]; in the experiment filed under Danio rerio [19]; in [22]; in [23]; in experiment [24]) was “inactive” in each case. The inhibition entry (in experiment [31]; in experiment [32]; in experiment [33]; in the experiment listed under Danio rerio [34]) was “inactive” each time. Moreover, the outcome (in experiment [9]; in experiment [11]; in the experiment listed under Danio rerio [17]; in the experiment listed under Danio rerio [29]; in experiment [30]) was inactive. Also, the regenerated tissue length in experiment [18] and in experiment [25] was 800 µm in each case.
